Results reported in the EternaBench riboswitch data.

Test system: MS2 coat protein
Assay: apparent Kd, MS2 coat protein; higher = weaker binding; RNA-MaP array; FMN 200 µM where present
In short: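 Designs were transcribed by stalled E. coli RNA polymerase on Illumina sequencing-chip clusters. They were titrated with SNAP-549-labelled MS2 coat protein from 0.7 or 1.5 nM, doubling to 3 µM, in 100 mM Tris-HCl pH 7.5, 80 mM KCl, 4 mM MgCl2, BSA, DTT, yeast tRNA and Tween-20, without and then with constant ligand. The apparent Kd is the median of filtered per-cluster fits after normalisation of green signal to red-channel RNA signal and control-cluster median Fmax.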

[1] = designed as: OFF switch for flavin mononucleotide, no ligand
[2] = ligand present: flavin mononucleotide, designed as: OFF switch for flavin mononucleotide
[3] = designed as: ON switch for flavin mononucleotide, no ligand
[4] = ligand present: flavin mononucleotide, designed as: ON switch for flavin mononucleotide

Row | Sequence | apparent Kd [1] | apparent Kd [2] | apparent Kd [3] | apparent Kd [4]
1 | AUACUAAAUGAAGGAUAUCUAAGCAUAAACCUGAGAGAAGGUCAUUUUUACAUGAGGAUCACCCAUGUUGUGAUUAAUGGGUUA | 71.8 nM | 144 nM |  | 
2 | AUACUAAAUGAAGGAUAUCUAAGCAUAAACCUGAGAGAAGGUCAUUUUUACAUGAGGAUCACCCAUGUUGUGGUUAAUGGGUUA | 216 nM | 317 nM |  | 
3 | AUACUCAUGUAAGGAUAUGCAGCCGUUUCGGCUGCAGAAGGUACUAUAAUACAUGAGGAUCACCCAUGUCUCUCGCAUUGCGGG |  |  | 400 nM | 101 nM
4 | AUAGGCCUAGGAUAUACAUGAGGAUCACCCAUGUUAAUACUUCAAUCAUGAUAAACGUGUAGAAGGAGGAAUAA | 25.8 nM | 26.1 nM |  | 
5 | AUAGGUUAAGGAGGAUAUAGAGGGAGAAGUACACAUGAGGAUCACCCAUGUAUUUAAUUAGUUUACUAGAAGGCUUAUGAUUGU |  |  | 46.6 nM | 53.8 nM
6 | AUAGUUUUCAUAGGAUAUUGAAUUAUAUUUAAUCAAGAAGGAUGAAUACAUGAGGAUCACCCAUGUUAACAUGGAUUAAGUAGU | 20.9 nM | 44.3 nM |  | 
7 | AUAUACAUUCGAGGAUAUCGUUAAAAUGUUAUGCGAGAAGGCGAGUCAUGAUUUAUUAUUUAGGACAUGAGGAUCACCCAUGUA |  |  | 40.2 nM | 33.1 nM
8 | AUAUACUUCCAGAAGGCACAUGAGGAUCACCCAUGUACGUCUGACAUCGUGUGAGGAUAUGGAGCACGAACGCUAAAGCGGGCA | 7.92 nM | 21.3 nM |  | 
9 | AUAUAUAUAAAGAAGGUGCCAGCGAGAGCUGCACAUGAGGAUCACCCAUGUUGUCGGUGACGACGCAAGGAUAUUUAUAUAUAU |  |  | 31.6 nM | 7.28 nM
10 | AUAUAUUAGUUAGGAUAUCUGUAAUUUAUUGAAACAUGAGGAUCACCCAUGUUCAUAAAUUUAUAGGAGAAGGGAUAGAUAUAU |  |  | 5.17 nM | 5.03 nM
11 | AUAUCCGAAGCAGGAUAUCGACGAGGUGUCGAGAUAGAGCGUACUCACAUGAGGAUCACCCAUGUCGAGAAGGGCUAUAGGAUA | 22.2 nM | 83.4 nM |  | 
12 | AUAUCUUAUGAGAAGGCGAUCAUGAAACAUGAUCGAGGAUAUCAUGUAAACAUGAGGAUCACCCAUGUAUGGGUAUUAUGGUAU |  |  | 89.4 nM | 57 nM
13 | AUAUGAAAGAUAGGAUAUACUGAGGUUGAAUGGGUAGAAGGAUCGAUAGUGGAGAAGACAUGAGGAUCACCCAUGUUGUGGAUU |  |  | 656 nM | 237 nM
14 | AUAUGAUAGAUAGGAUAUACAGUGGAUUUAUAAGUAGAAGGAUCAAGUGGGAAUUAUACAUGAGGAUCACCCAUGUUUUUGGAU |  |  | 68.2 nM | 45.8 nM
15 | AUAUGAUAGAUAGGAUAUACUAUGGUUGAAGAAGUAGAAGGAUCAAUUGGGAAAUGUACAUGAGGAUCACCCAUGUUAUGGGUU |  |  | 943 nM | 493 nM
16 | AUAUUAUAGAUCCAUUUAUUCAACAUGAGGAUCACCCAUGUGCAGGAUAUCGUGUGUUUUAUAAACGAGAAGGGCAAAUUCAUU | 31.9 nM | 96.7 nM |  | 
17 | AUCAACUCGUCAGGAUAUACGUCACUGCGUCAGCAGUGUGGUAAGAUCACAUGAGGAUCACCCAUGUAGAAGGGACGAGCUGAU | 12.5 nM | 269 nM |  | 
18 | AUCACGUAAGGAUAUUCCUACGCAGACAUGAGGAUCACCCAUGUGUUAGUGAAGAAUCGAGGAGAAGGUACAAUGG | 29.5 nM | 26.8 nM |  | 
19 | AUCAGCUCGUCAGGAUAUACAUCACUGCUUCGGCAGUGUAUUAAGAUCACAUGAGGAUCACCCAUGUAGAAGGGACGAGCUGAU | 31.7 nM | 310 nM |  | 
20 | AUCAGCUCGUCAGGAUAUACGUCACUGCGUCAGCAGUGUGGUAACAUCACAUGAGGAUCACCCAUGUAGAAGGGACGAGCUGAU | 5.84 nM | 11.3 nM |  | 
21 | AUCAGCUCGUCAGGAUAUACGUCACUGCGUCAGCAGUGUGGUAAGAUCACAUGAGGAUCACCCAUGUAGAAGGCACGAGCUGAU | 8.44 nM | 9.04 nM |  | 

Row | Sequence | apparent Kd [1] | apparent Kd [2] | apparent Kd [3] | apparent Kd [4]
22 | AUCAGCUCGUCAGGAUAUACGUCACUGCGUCAGCAGUGUGGUAAGAUGACAUGAGGAUCACCCAUGUAGAAGGGACGAGCUGAU | 6.82 nM | 15.8 nM |  | 
23 | AUCAGCUCGUCAGGAUAUACGUCAGUGCGUCAGCAGUGUGGUAAGAUCACAUGAGGAUCACCCAUGUAGAAGGGACGAGCUGAU | 161 nM | 621 nM |  | 
24 | AUCAGCUCGUCAGGAUAUACGUCCCUGCGUCAGCAGUGUGGUAAGAUCACAUGAGGAUCACCCAUGUAGAAGGGACGAGCUGAU | 22.9 nM | 312 nM |  | 
25 | AUCAGCUCGUCAGGAUAUACGUCUCUGCGUCAGCAGUGUGGUAAGAUCACAUGAGGAUCACCCAUGUAGAAGGGACGAGCUGAU | 42.9 nM | 691 nM |  | 
26 | AUCAGCUCGUCAGGAUAUAUGUCACUGCUUCGGCAGUGUGGUAAGAUUACAUGAGGAUCACCCAUGUAGAAGGGACGAGCUGAU | 6.12 nM | 6.9 nM |  | 
27 | AUCAGCUCGUGAGGAUAUACGUCACUGCUUCGGCAGUGUGGUAAGAUCACAUGAGGAUCACCCAUGUAGAAGGCACGAGCUGAU | 21.4 nM | 471 nM |  | 
28 | AUCAGCUUGACAGGAUAUACAUGACUGCGAAAGCAGUCUAUCUUAAUAACAUGAGGAUCACCCAUGUAGAAGGGUCGAGCUGAU | 17.8 nM | 27 nM |  | 
29 | AUCAUGCUCAAGAAGGACAUGAGGAUCACCCAUGUAGGAUAUUGGGCGGUCACCUCUAGCUUGUGUGUAUCUGAAUACUCCAGG |  |  | 21.1 nM | 7.17 nM
30 | AUCAUGUAAGGAUAUCUUACAUGUGACGAAAGUCACAGUUAAGAGAAGGUACAUGAGGAUCACCCAUGUAUAAC | 27.4 nM | 54.9 nM |  | 
31 | AUCCCGAUAGUAGGAUAUUUCUGCAGUUGUGGUUAGGUCGCCCUACAUGAGGAUCACCCAUGUAGAGAGAAGGACUGUGGUUAA | 5.52 nM | 6.7 nM |  | 
32 | AUCCGACAUGAGGAUCACCCAUGUCAGGAUAUGGACUGACACCGAAAGAGUGGAGGAACCAGAAGGGACUGGGC | 27.7 nM | 46.5 nM |  | 
33 | AUCCGACAUGAGGAUCACCCAUGUCAGGAUAUGGACUGACACCGAAAGGAUGGAGGAACCAGAAGGGACUGGGC | 32.5 nM | 47.8 nM |  | 
34 | AUCGGUCCGUAGAAGGGUGACAUGAGGAUCACCCAUGUGCCGUGUGCAUUUAUGCAUCCACGGCCACAGGAUAUACGGAGUUGA |  |  | 34.9 nM | 25.4 nM
35 | AUCGGUCCGUAGAAGGGUGACAUGAGGAUCACCCAUGUGCCGUGUGCAUUUAUGCCUCCACGGCCACAGGAUAUACGGAGUUGA |  |  | 80.1 nM | 39.1 nM
36 | AUCUAGUCAGGAUAUACGAACCGAUGAAUCGGACGGAACGAACAUGAGGAUCACCCAUGUAGAAGGGACACUCA | 162 nM | 163 nM |  | 
37 | AUCUCAGGACGAGGAUAUCAAUACAUGAGGAUCACCCAUGUAUGAUUACUGUGAUCCUCUAAGGCUGAGAAGGCGUCCCAAUUA | 20.4 nM | 8.37 nM |  | 
38 | AUCUUGUCAGGAUAUCUGACAAGUGACGAAAGUCACAGUUCAGAGAAGGUACAUGAGGAUCACCCAUGUAGAAC | 19.4 nM | 19.2 nM |  | 
39 | AUCUUUAACAUAGGAUAUAGUAUGAAGGUUUAUUUAGAAGGAUGUCACAUGAGGAUCACCCAUGUAUUAGGAUUACCCAUGUAU | 30.1 nM | 23.1 nM |  | 
40 | AUCUUUAAGAUAGGAUAUAGUAUGAUGGUUUAAUUAGAAGGAUCUCACAUGAGGAUCACCCAUGUAAUAGGAUUACCCAUGUAU | 46.1 nM | 31.7 nM |  | 
41 | AUGAAAGUAACACAGGAUAUCGAGGAUACAACAUGAGGAUCACCCAUGUACAUACGAACGUAUAACGAGAAGGGUGGAUGAUCUUC |  |  | 244 nM | 639 nM
